Reference: ChEMBL document CHEMBL1136237, “2-piperidin-4-yl-benzimidazoles with broad spectrum antibacterial activities” (2003)
≈ marks a conversion by molar mass, not a printed value.

How the values were obtained:
Candida albicans = test: Antifungal activity determined against Candida albicans 10231; assay type: functional
Method in brief: (§1)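 Candida albicans: an overnight-culture yeast suspension was added to compound in 2.5% DMSO in water, giving a final inoculum of about 10^2–10^3 CFU/well. Plates were incubated 40–48 h at 25 °C, and growth versus a no-compound control was read as A595. MIC was given as a range: complete inhibition at the higher concentration, viable cells at the lower.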

Enterococcus faecium [1] = test: Antibacterial activity determined against Enterococcus faecium ATCC 6569; assay type: functional
Method in brief: as §1, with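 “Broth microdilution:” for “Candida albicans:”, “bacterial” for “yeast”, “20–24” for “40–48”, “37” for “25”, “relative to” for “versus”, “upper” for “higher”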

Enterococcus faecium [2] = test: Antibacterial activity determined against Enterococcus faecium ATCC 882; assay type: functional
Method in brief: as §1, with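 “Broth microdilution:” for “Candida albicans:”, “bacterial” for “yeast”, “20–24” for “40–48”, “37” for “25”, “relative to” for “versus”, “upper” for “higher”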

Escherichia coli [3] = test: Antibacterial activity determined against Escherichia coli; assay type: functional
Method in brief: as §1, with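 “Broth microdilution:” for “Candida albicans:”, “bacterial” for “yeast”, “20–24” for “40–48”, “37” for “25”, “relative to” for “versus”, “upper” for “higher”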

Escherichia coli [4] = test: Antibacterial activity determined against gram-negativeE. coli 25922; assay type: functional
Method in brief: as §1, with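 “Broth microdilution:” for “Candida albicans:”, “bacterial” for “yeast”, “20–24” for “40–48”, “37” for “25”, “relative to” for “versus”, “upper” for “higher”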

Enterococcus faecalis [5] = test: Antibacterial activity determined against Enterococcus faecalis ATCC 11823; assay type: functional
Method in brief: as §1, with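 “Broth microdilution:” for “Candida albicans:”, “bacterial” for “yeast”, “20–24” for “40–48”, “37” for “25”, “relative to” for “versus”, “upper” for “higher”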

Enterococcus faecalis [6] = test: Antibacterial activity determined against Enterococcus faecalis ATCC 23241; assay type: functional
Method in brief: as §1, with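 “Broth microdilution:” for “Candida albicans:”, “bacterial” for “yeast”, “20–24” for “40–48”, “37” for “25”, “relative to” for “versus”, “upper” for “higher”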

Enterococcus faecalis [7] = test: Antibacterial activity determined against Enterococcus faecalis ATCC 4200; assay type: functional
Method in brief: as §1, with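 “Broth microdilution:” for “Candida albicans:”, “bacterial” for “yeast”, “20–24” for “40–48”, “37” for “25”, “relative to” for “versus”, “upper” for “higher”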

Enterococcus faecalis [8] = test: Antibacterial activity determined against Enterococcus faecalis ATCC 49757; assay type: functional
Method in brief: as §1, with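 “Broth microdilution:” for “Candida albicans:”, “bacterial” for “yeast”, “20–24” for “40–48”, “37” for “25”, “relative to” for “versus”, “upper” for “higher”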

Enterococcus hirae = test: Antibacterial activity determined against gram-positive Enterococcus hirae 29212; assay type: functional
Method in brief: as §1, with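 “Broth microdilution:” for “Candida albicans:”, “bacterial” for “yeast”, “20–24” for “40–48”, “37” for “25”, “relative to” for “versus”, “upper” for “higher”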

Klebsiella pneumoniae = test: Antibacterial activity determined against gram-negativeK. pneumoniae 13383; assay type: functional
Method in brief: as §1, with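 “Broth microdilution:” for “Candida albicans:”, “bacterial” for “yeast”, “20–24” for “40–48”, “37” for “25”, “relative to” for “versus”, “upper” for “higher”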

Proteus vulgaris = test: Antibacterial activity determined against gram-negativeP. vulgaris 8427; assay type: functional
Method in brief: as §1, with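 “Broth microdilution:” for “Candida albicans:”, “bacterial” for “yeast”, “20–24” for “40–48”, “37” for “25”, “relative to” for “versus”, “upper” for “higher”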

Pseudomonas aeruginosa = test: Antibacterial activity determined against gram-negativeP. aeruginosa 25416; assay type: functional
Method in brief: as §1, with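 “Broth microdilution:” for “Candida albicans:”, “bacterial” for “yeast”, “20–24” for “40–48”, “37” for “25”, “relative to” for “versus”, “upper” for “higher”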

Staphylococcus aureus [9] = test: Antibacterial activity determined against Staphylococcus aureus; assay type: functional
Method in brief: as §1, with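 “Broth microdilution:” for “Candida albicans:”, “bacterial” for “yeast”, “20–24” for “40–48”, “37” for “25”, “relative to” for “versus”, “upper” for “higher”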

Staphylococcus aureus [10] = test: Antibacterial activity determined against gram-positive Staphylococcus aureus 13709; assay type: functional
Method in brief: as §1, with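 “Broth microdilution:” for “Candida albicans:”, “bacterial” for “yeast”, “20–24” for “40–48”, “37” for “25”, “relative to” for “versus”, “upper” for “higher”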

Streptococcus pyogenes = test: Antibacterial activity determined against gram-positive Streptococcus pyogenes 49399; assay type: functional
Method in brief: as §1, with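 “Broth microdilution:” for “Candida albicans:”, “bacterial” for “yeast”, “20–24” for “40–48”, “37” for “25”, “relative to” for “versus”, “upper” for “higher”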

Streptococcus pneumoniae = test: Antibacterial activity determined against gram-positive Streptococcus pneumoniae 6303; assay type: functional
Method in brief: as §1, with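 “Broth microdilution:” for “Candida albicans:”, “bacterial” for “yeast”, “20–24” for “40–48”, “37” for “25”, “relative to” for “versus”, “upper” for “higher”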

Enterococcus faecalis [11] = test: Antibacterial activity determined against Enterococcus faecalis ATCC 828; assay type: functional
Method in brief: as §1, with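 “Broth microdilution:” for “Candida albicans:”, “bacterial” for “yeast”, “20–24” for “40–48”, “37” for “25”, “relative to” for “versus”, “upper” for “higher”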

[12] = Inhibition of bacterial transcription/translation

Structure (SMILES) | MIC (Candida albicans) [µM] | MIC (Enterococcus faecium [1]) [µM] | MIC (Enterococcus faecium [2]) [µM] | MIC (Escherichia coli [3]) [µM] | MIC (Escherichia coli [4]) [µM] | MIC (Enterococcus faecalis [5]) [µM] | MIC (Enterococcus faecalis [6]) [µM] | MIC (Enterococcus faecalis [7]) [µM] | MIC (Enterococcus faecalis [8]) [µM] | MIC (Enterococcus hirae) [µM] | MIC (Klebsiella pneumoniae) [µM] | MIC (Proteus vulgaris) [µM] | MIC (Pseudomonas aeruginosa) [µM] | MIC (Staphylococcus aureus [9]) [µM] | MIC (Staphylococcus aureus [10]) [µM] | MIC (Streptococcus pyogenes) [µM] | MIC (Streptococcus pneumoniae) [µM] | MIC (Enterococcus faecalis [11]) [µM] | IC50 [12] [µM]
Clc1cc2nc(C3CCNCC3)n(Cc3ccncc3)c2cc1Cl |  |  |  | 50 (≈ 18.1 µg/mL) |  |  |  |  |  |  |  |  |  | 50 (≈ 18.1 µg/mL) |  |  |  |  | > 100
Clc1cc2nc(C3CCNCC3)[nH]c2cc1Cl |  |  |  | > 100 |  |  |  |  |  |  |  |  |  | > 100 |  |  |  |  | > 100
NCCCCNCc1ccc(Cn2c(C3CCNCC3)nc3cc(Cl)c(Cl)cc32)cc1 | > 100 | 12 (≈ 5.53 µg/mL) | 12 (≈ 5.53 µg/mL) | 25 (≈ 11.5 µg/mL) | 25 (≈ 11.5 µg/mL) | 12 (≈ 5.53 µg/mL) | 12 (≈ 5.53 µg/mL) | 12 (≈ 5.53 µg/mL) | 12 (≈ 5.53 µg/mL) | 3 (≈ 1.38 µg/mL) | 25 (≈ 11.5 µg/mL) |  | 25 (≈ 11.5 µg/mL) | 6 (≈ 2.76 µg/mL) | 6 (≈ 2.76 µg/mL) | 6 (≈ 2.76 µg/mL) | 25 (≈ 11.5 µg/mL) | 12 (≈ 5.53 µg/mL) | 50
NCCCNCc1ccc(Cn2c(C3CCNCC3)nc3cc(Cl)c(Cl)cc32)cc1 | > 100 | 12 (≈ 5.36 µg/mL) | 25 (≈ 11.2 µg/mL) | 50 (≈ 22.3 µg/mL) | 50 (≈ 22.3 µg/mL) | 12 (≈ 5.36 µg/mL) | 25 (≈ 11.2 µg/mL) | 25 (≈ 11.2 µg/mL) | 12 (≈ 5.36 µg/mL) | 6 (≈ 2.68 µg/mL) | 25 (≈ 11.2 µg/mL) |  | 25 (≈ 11.2 µg/mL) | 12 (≈ 5.36 µg/mL) | 12 (≈ 5.36 µg/mL) | 6 (≈ 2.68 µg/mL) | 25 (≈ 11.2 µg/mL) | 12 (≈ 5.36 µg/mL) | 20
Clc1cc2nc(C3CCNCC3)n(Cc3ccc(CNCCc4cc5ccccc5[nH]4)cc3)c2cc1Cl |  |  |  | 12 (≈ 6.39 µg/mL) |  |  |  |  |  |  |  |  |  | 12 (≈ 6.39 µg/mL) |  |  |  |  | > 100
Clc1cc2nc(C3CCNCC3)n(Cc3ccc(CNCCc4c[nH]cn4)cc3)c2cc1Cl | > 100 |  |  | 12 (≈ 5.8 µg/mL) | 12 (≈ 5.8 µg/mL) |  |  |  |  | 3 (≈ 1.45 µg/mL) | 12 (≈ 5.8 µg/mL) | 25 (≈ 12.1 µg/mL) | 25 (≈ 12.1 µg/mL) | 6 (≈ 2.9 µg/mL) | 6 (≈ 2.9 µg/mL) | 6 (≈ 2.9 µg/mL) | 12 (≈ 5.8 µg/mL) |  | 25

Further lines, results first:

MIC (Candida albicans) [µM] | MIC (Enterococcus faecium [1]) [µM] | MIC (Enterococcus faecium [2]) [µM] | MIC (Escherichia coli [3]) [µM] | MIC (Escherichia coli [4]) [µM] | MIC (Enterococcus faecalis [5]) [µM] | MIC (Enterococcus faecalis [6]) [µM] | MIC (Enterococcus faecalis [7]) [µM] | MIC (Enterococcus faecalis [8]) [µM] | MIC (Enterococcus hirae) [µM] | MIC (Klebsiella pneumoniae) [µM] | MIC (Proteus vulgaris) [µM] | MIC (Pseudomonas aeruginosa) [µM] | MIC (Staphylococcus aureus [9]) [µM] | MIC (Staphylococcus aureus [10]) [µM] | MIC (Streptococcus pyogenes) [µM] | MIC (Streptococcus pneumoniae) [µM] | MIC (Enterococcus faecalis [11]) [µM] | IC50 [12] [µM] | Structure (SMILES)
50 (≈ 23 µg/mL) | 3 (≈ 1.38 µg/mL) | 6 (≈ 2.76 µg/mL) | 12 (≈ 5.51 µg/mL) | 12 (≈ 5.51 µg/mL) | 3 (≈ 1.38 µg/mL) | 6 (≈ 2.76 µg/mL) | 6 (≈ 2.76 µg/mL) | 6 (≈ 2.76 µg/mL) | 1 (≈ 0.459 µg/mL) | 6 (≈ 2.76 µg/mL) | 25 (≈ 11.5 µg/mL) | 25 (≈ 11.5 µg/mL) | 6 (≈ 2.76 µg/mL) | 6 (≈ 2.76 µg/mL) | 3 (≈ 1.38 µg/mL) | 12 (≈ 5.51 µg/mL) | 6 (≈ 2.76 µg/mL) | > 100 | CCCCCNCc1ccc(Cn2c(C3CCNCC3)nc3cc(Cl)c(Cl)cc32)cc1
> 100 | 12 (≈ 6.2 µg/mL) |  | 6 (≈ 3.1 µg/mL) | 6 (≈ 3.1 µg/mL) | 6 (≈ 3.1 µg/mL) |  | 25 (≈ 12.9 µg/mL) | 50 (≈ 25.8 µg/mL) | 1 (≈ 0.517 µg/mL) | 6 (≈ 3.1 µg/mL) | 12 (≈ 6.2 µg/mL) | 25 (≈ 12.9 µg/mL) | 6 (≈ 3.1 µg/mL) | 6 (≈ 3.1 µg/mL) | 3 (≈ 1.55 µg/mL) | 6 (≈ 3.1 µg/mL) | 50 (≈ 25.8 µg/mL) | > 100 | NCCCCCCCCNCc1ccc(Cn2c(C3CCNCC3)nc3cc(Cl)c(Cl)cc32)cc1
50 (≈ 22.9 µg/mL) | 6 (≈ 2.75 µg/mL) | 6 (≈ 2.75 µg/mL) | 12 (≈ 5.5 µg/mL) | 12 (≈ 5.5 µg/mL) | 12 (≈ 5.5 µg/mL) | 6 (≈ 2.75 µg/mL) | 12 (≈ 5.5 µg/mL) | 12 (≈ 5.5 µg/mL) | 3 (≈ 1.38 µg/mL) | 6 (≈ 2.75 µg/mL) | 12 (≈ 5.5 µg/mL) | 12 (≈ 5.5 µg/mL) | 6 (≈ 2.75 µg/mL) | 6 (≈ 2.75 µg/mL) | 6 (≈ 2.75 µg/mL) | 12 (≈ 5.5 µg/mL) | 6 (≈ 2.75 µg/mL) | > 100 | Clc1cc2nc(C3CCNCC3)n(Cc3ccc(CN4CCNCC4)cc3)c2cc1Cl
> 100 |  |  | 12 (≈ 6.22 µg/mL) | 12 (≈ 6.22 µg/mL) |  |  |  |  | 3 (≈ 1.56 µg/mL) | 12 (≈ 6.22 µg/mL) | 25 (≈ 13 µg/mL) | 12 (≈ 6.22 µg/mL) | 3 (≈ 1.56 µg/mL) | 3 (≈ 1.56 µg/mL) | 3 (≈ 1.56 µg/mL) | 6 (≈ 3.11 µg/mL) |  | 10 | NCCN(CCN)CCNCc1ccc(Cn2c(C3CCNCC3)nc3cc(Cl)c(Cl)cc32)cc1
 |  |  | 12 (≈ 5.3 µg/mL) |  |  |  |  |  |  |  |  |  | 12 (≈ 5.3 µg/mL) |  |  |  |  | > 100 | Clc1cc2nc(C3CCNCC3)n(Cc3ccc(Cn4cncn4)cc3)c2cc1Cl
 |  |  | 12 (≈ 5.67 µg/mL) |  |  |  |  |  |  |  |  |  | 12 (≈ 5.67 µg/mL) |  |  |  |  | > 100 | Clc1cc2nc(C3CCNCC3)n(Cc3ccc(CNC[C@@H]4CCCN4)cc3)c2cc1Cl
> 100 | 6 (≈ 2.83 µg/mL) | 12 (≈ 5.67 µg/mL) | 12 (≈ 5.67 µg/mL) | 12 (≈ 5.67 µg/mL) | 12 (≈ 5.67 µg/mL) | 12 (≈ 5.67 µg/mL) | 12 (≈ 5.67 µg/mL) | 6 (≈ 2.83 µg/mL) | 3 (≈ 1.42 µg/mL) | 12 (≈ 5.67 µg/mL) | 25 (≈ 11.8 µg/mL) | 25 (≈ 11.8 µg/mL) | 6 (≈ 2.83 µg/mL) | 6 (≈ 2.83 µg/mL) | 6 (≈ 2.83 µg/mL) | 12 (≈ 5.67 µg/mL) | 12 (≈ 5.67 µg/mL) | > 100 | Clc1cc2nc(C3CCNCC3)n(Cc3ccc(CN4CCCNCC4)cc3)c2cc1Cl
